This is an account of results in ChEMBL document CHEMBL3232994, “Searching for new derivatives of neocryptolepine: synthesis, antiproliferative, antimicrobial and antifungal activities” (Eur J Med Chem, 2014).

Values after ≈ are worked out from the molar mass of the structure shown. Active and inactive are the calls of the source. The rule behind the calls is not given here. Some results are limits rather than exact numbers.

Experiment [1] concerns Staphylococcus aureus. Kind of experiment: Antibacterial activity against Staphylococcus aureus NCTC 4163 assessed as growth inhibition after 18 hrs by two-fold serial dilution method. The following applies: NCTC 4163, 18 h. It counts as functional. The gist of the method: (§1)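 Twofold serial agar dilution on Mueller–Hinton II agar per CLSI. Final inoculum 10⁴ CFU/mL, except Enterococcus hirae ATCC 10541 at 10⁵ CFU/mL. MIC read after 18 h at 35 °C.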

Experiment [2] relates to Enterococcus hirae. Kind of experiment: Antibacterial activity against Enterococcus hirae ATCC 10541 assessed as growth inhibition after 18 hrs by two-fold serial dilution method. To be noted: ATCC 10541, 18 h. It counts as functional. The gist of the method:
as §1

The test system of experiment [3] is Candida albicans. In words: Antifungal activity against Candida albicans SN250 assessed as growth inhibition after 18 hrs by two-fold serial dilution method. In kind it is functional. The following applies: SN250, 18 h.
In experiment [4] the test system is Staphylococcus aureus. Kind of experiment: Antibacterial activity against Staphylococcus aureus ATCC 25923 assessed as growth inhibition after 18 hrs by two-fold serial dilution method. It counts as functional. To be noted: ATCC 25923, 18 h. A digest of the protocol:
as §1

Experiment [5] concerns Micrococcus luteus. Kind of experiment: Antibacterial activity against Micrococcus luteus ATCC 9341 assessed as growth inhibition after 18 hrs by two-fold serial dilution method. To be noted: ATCC 9341, 18 h.
Experiment [6] relates to Staphylococcus epidermidis. In words: Antibacterial activity against Staphylococcus epidermidis ATCC 12228 assessed as growth inhibition after 18 hrs by two-fold serial dilution method. It counts as functional. The following applies: ATCC 12228, 18 h. A digest of the protocol:
as §1

For experiment [7], the system named is Candida albicans. In words: Antifungal activity against Candida albicans ATCC 90028 assessed as growth inhibition after 18 hrs by two-fold serial dilution method. It counts as functional. To be noted: ATCC 90028, 18 h. A digest of the protocol:
(§2)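 MIC by twofold serial dilution on RPMI agar per CLSI. Final inoculum 10⁴ CFU/mL. Plates read after 18 h at 35 °C.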

In experiment [8] the test system is Candida parapsilosis. In words: Antifungal activity against Candida parapsilosis ATCC 22019 assessed as growth inhibition after 18 hrs by two-fold serial dilution method. The following applies: Lodderomyces parapsilosis, ATCC 22019, 18 h. In kind it is functional.
The test system of experiment [9] is Bacillus spizizenii. Kind of experiment: Antibacterial activity against Bacillus subtilis ATCC 6633 assessed as growth inhibition after 18 hrs by two-fold serial dilution method. It counts as functional. The following applies: ATCC 6633, 18 h. A digest of the protocol:
as §1

The subject of experiment [10] is Micrococcus luteus. In words: Antibacterial activity against Micrococcus luteus ATCC 10240 assessed as growth inhibition after 18 hrs by two-fold serial dilution method. In kind it is functional. The following applies: ATCC 10240, 18 h. The gist of the method:
as §1

In experiment [11] the test system is Staphylococcus aureus. In words: Antibacterial activity against Staphylococcus aureus ATCC 6538 assessed as growth inhibition after 18 hrs by two-fold serial dilution method. It counts as functional. The following applies: ATCC 6538, 18 h. The gist of the method: as §1
Experiment [12] deals with Candida albicans. In words: Antifungal activity against Candida albicans ATCC 10231 assessed as growth inhibition after 18 hrs by two-fold serial dilution method. It counts as functional. The following applies: ATCC 10231, 18 h. A digest of the protocol:
as §2

The test system of experiment [13] is Staphylococcus aureus. Kind of experiment: Antibacterial activity against Staphylococcus aureus ATCC 29213 assessed as growth inhibition after 18 hrs by two-fold serial dilution method. To be noted: ATCC 29213, 18 h. It counts as functional. A digest of the protocol:
as §1

In experiment [14] the test system is Bacillus cereus. Kind of experiment: Antibacterial activity against Bacillus cereus ATCC 11778 assessed as growth inhibition after 18 hrs by two-fold serial dilution method. In kind it is functional. The following applies: ATCC 11778, 18 h. The gist of the method:
as §1

Experiment [15] relates to Candida albicans. Kind of experiment: Antifungal activity against Candida albicans SN250 assessed as inhibition of biofilm formation < MIC after 24 hrs by XTT reduction assay. In kind it is functional, organism-based. (Formazan colour is commonly taken as a measure of viable cells.)
In experiment [16] the test system is BALB/3T3. Kind of experiment: Cytotoxicity against mouse BALB/3T3 cells assessed as growth inhibition after 72 hrs by SRB assay. It counts as cell-based. To be noted: BALB/3T3, 72 h. A digest of the protocol: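 Mouse fibroblasts were kept in Dulbecco medium with 10% FBS, L-glutamine and pyruvate, and seeded at 10⁴/well 24 h before dosing. Agents were given at four tenfold final levels for 72 h. Cells were TCA-fixed (50%, 4 °C, 1 h) and stained with 0.4% SRB in 1% acetic acid. Triplicate wells, 3–5 repeats. IC50 versus untreated cells.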

For experiment [17], the system named is A549. In words: Cytotoxicity against human A549 cells assessed as growth inhibition after 72 hrs by SRB assay. To be noted: A549, 72 h. It counts as functional, cell-based. A digest of the protocol:
(§3)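 Cells were seeded at 10⁴/well in RPMI 1640/Opti-MEM (1:1) with 5% FBS, plus 0.01 mg/mL insulin for MCF-7, 24 h before dosing. Agents in water/medium were given at four tenfold final levels for 72 h. Cells were fixed with cold 50% TCA (1 h, 4 °C), stained with 0.4% SRB, cell-free blank. Triplicate wells, 3–5 repeats. IC50 relative to untreated control.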
For orientation: Sulforhodamine B stains cellular protein and so reports cell mass.

For experiment [18], the system named is KB. Kind of experiment: Cytotoxicity against human KB cells assessed as growth inhibition after 72 hrs by SRB assay. It counts as functional, cell-based. A digest of the protocol: as §3
Experiment [19] relates to MCF7. In words: Cytotoxicity against human MCF7 cells assessed as growth inhibition after 72 hrs by SRB assay. In kind it is functional, cell-based. To be noted: MCF7, 72 h. The gist of the method: as §3
For experiment [20], the system named is LoVo. Kind of experiment: Cytotoxicity against human LoVo cells assessed as growth inhibition after 72 hrs by SRB assay. It counts as functional, cell-based. A digest of the protocol: as §3

Turning to `Cc1c2c3cc(NC(=O)[C@@H](N)Cc4cnc[nH]4)ccc3nc-2n(C)c2ccccc12.Cl`, the MIC in experiment [1] was greater than 200 µg/mL; in experiment [2], greater than 200 µg/mL; in [3], 125 µg/mL; in experiment [4], greater than 200 µg/mL; in [5] it was greater than 200 µg/mL; in [6], greater than 200 µg/mL. The MIC in experiment [7], in [8], in experiment [9], in [10], in experiment [11] and in experiment [12] was greater than 200 µg/mL each time. Moreover, the minimal inhibitory concentration (MIC) in experiment [13] and in [14] was greater than 200 µg/mL throughout.
With `OC(Cn1cncn1)(Cn1cncn1)c1ccc(F)cc1F` [FLUCONAZOLE], the results for the MIC in experiment [7], in experiment [8] and in experiment [12] were 1 µg/mL (≈ 3.27 µM), 2 µg/mL (≈ 6.53 µM) and 1 µg/mL (≈ 3.27 µM), respectively.
`O=C(O)c1cn(C2CC2)c2cc(N3CCNCC3)c(F)cc2c1=O` [CIPROFLOXACIN]: the MIC in [1] was 0.25 µg/mL (≈ 0.754 µM); in experiment [2], 4 µg/mL (≈ 12.1 µM); in [4] it was 0.5 µg/mL (≈ 1.51 µM); in experiment [5] it was 2 µg/mL (≈ 6.04 µM); in experiment [6], 0.25 µg/mL (≈ 0.754 µM); in experiment [9], less than 0.125 µg/mL. The MIC came out at 1 µg/mL (≈ 3.02 µM) in experiment [10], 0.25 µg/mL (≈ 0.754 µM) in [11], 0.5 µg/mL (≈ 1.51 µM) in experiment [13] and 1 µg/mL (≈ 3.02 µM) in [14].
In the case of `Cc1c2c3cc(NC(=O)CN)ccc3nc-2n(C)c2ccccc12.Cl.Cl`, the minimum inhibitory concentration (MIC) in [1] amounted to 50 µg/mL; in [2], 100 µg/mL; in experiment [3], 15.6 µg/mL; in experiment [4], 50 µg/mL; in experiment [5], 6.25 µg/mL; in experiment [6] it was 25 µg/mL. Also, the MIC in [7] stood at 50 µg/mL; in experiment [8], 25 µg/mL; in experiment [9], 12.5 µg/mL; in [10], 6.25 µg/mL; in experiment [11], 50 µg/mL; in [12], 25 µg/mL. For the same compound, the MIC in [13] was 100 µg/mL; in [14], 50 µg/mL. Moreover, the inhibition entry in [15] is “Active”.
Consider `Cc1c2c3ccccc3nc-2n(C)c2ccc(NC(=O)[C@@H]3CCCN3)cc12.Cl`, for which the IC50 in experiment [16] stood at 540 nM; in experiment [17], 120 nM; in experiment [18] it was 470 nM; in experiment [19] it was 620 nM; in experiment [20], 70 nM. In addition, the MIC in [1] worked out at 12.5 µg/mL; in experiment [2], 100 µg/mL; in experiment [3], 31.2 µg/mL; in [4], 50 µg/mL; in [5], 6.25 µg/mL; in [6], 12.5 µg/mL. For the same compound, the MIC in experiment [7] was found to be 50 µg/mL; in experiment [8], 50 µg/mL; in experiment [9] it was 6.25 µg/mL; in experiment [10] it was 6.25 µg/mL; in experiment [11], 12.5 µg/mL; in experiment [12], 100 µg/mL. In addition, the results for the MIC in experiment [13] and in experiment [14] were 50 µg/mL and 25 µg/mL, respectively.
On to `Cc1c2c3cc(NC(=O)[C@@H]4CCCN4)ccc3nc-2n(C)c2ccccc12.Cl.Cl`, for which the MIC was found to be 12.5 µg/mL in experiment [1]; 100 µg/mL in experiment [2]; 200 µg/mL in [3]; 50 µg/mL in [4]; 6.25 µg/mL in [5]; 12.5 µg/mL in experiment [6]. Also, the MIC was 200 µg/mL in experiment [7]; 200 µg/mL in experiment [8]; 12.5 µg/mL in [9]; 6.25 µg/mL in experiment [10]; 12.5 µg/mL in experiment [11]; 200 µg/mL in [12]. Also, the MIC in [13] and in experiment [14] was 50 µg/mL in each case. The inhibition entry in [15] was “Active”.

In general, MIC refers to the lowest concentration found to suppress growth. By IC50 is commonly meant the concentration that gives 50% inhibition.
